Measurements from different studies.
Lines come from different studies, so protocols differ.
Cell line: SK-MEL-2
Observed: cell growth or viability

SMILES	assay	conditions	endpoint	result
COc1ccc(C(=O)/C=C/c2ccccc2Br)cc1S(N)(=O)=O	SRB	48 h	GI50	14.5 µM
O=C1NCCc2[nH]c(-c3ccncc3)cc21	–	–	IC50	> 10 µM
COc1ccc(C(=O)/C=C/c2ccc(Cl)c(Cl)c2)cc1S(N)(=O)=O	SRB	48 h	GI50	5.6 µM
COc1ccc(-c2ccc(-c3ccc(C(=N)N)nc3)s2)cc1Cl	SRB	–	GI50	2.15 µM
O=C1NC(=NCc2cccs2)S/C1=C\c1ccc2ncccc2c1	–	–	IC50	> 10 µM
COc1cccc(Oc2ccccc2NC(=O)CNC(=O)c2cccc3ccccc23)c1	SRB	48 h	GI50	0.182 µM
COc1ccc(-c2ccc(-c3ccc(C(=N)N)nc3)s2)cc1	SRB	–	GI50	2.05 µM
O=C(c1c(F)ccc(NS(=O)(=O)N2CC[C@@H](F)C2)c1F)c1c[nH]c2ncc(-c3cnc(C4CC4)nc3)cc12	ATP luminescence	72 h	IC50	> 20 µM
